Experimental data from ChEMBL document CHEMBL2203249, “Optimization of a small tropomyosin-related kinase B (TrkB) agonist 7,8-dihydroxyflavone active in mouse models of depression” (J Med Chem, 2012).
Calls of active or inactive are those of the source. The rule behind the calls is not given here.

Tests used:
[1] = target: BDNF/NT-3 growth factors receptor (Rattus norvegicus) (UniProt Q63604); assay: Agonist activity at TrkB receptor in rat primary neurons assessed as TrkB phosphorylation at tyrosine 816 at 500 nM after 15 mins by immunoblotting analysis; assay type: functional
In short: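 Primary cortical cultures from E17 rat embryos were exposed to 500 nM for 15 min. Lysates were immunoblotted for p-TrkB and p-Akt (20 μg per lane). Two replicate experiments.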

[2] = system: Mus musculus; assay: Toxicity in C57BL/J6 mouse assessed as increase in locomotion at 2.5 mg/kg, po administered qd for 21 days by locomotor activity assay; assay type: organism-based; parameters: dose 2.5 mg/kg, route oral; conditions: in vivo, 504 h
In short: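 Male C57BL/6J mice were given compound or saline vehicle by oral gavage once daily for 21 days, with forced swim and tail suspension tests also run. Ambulations (consecutive photobeam breaks) were recorded in automated locomotor chambers for 2 h, binned at 30 min intervals.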

[3] = target: T1, CYP2C9 (Homo sapiens, UniProt P11712); assay: Inhibition of CYP2C9 at 30 uM; assay type: ADME
In short: (§1)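 CYP inhibition was tested at 3 and 30 μM and reported as percent inhibition. The assay was run by a contract lab.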

[4] = target: T2, CYP3A4 (Homo sapiens, UniProt P08684); assay: Inhibition of CYP3A4 at 30 uM using testosterone substrate; assay type: ADME; conditions: probe testosterone
[5] = target: T3, CYP2D6 (Homo sapiens, UniProt P10635); assay: Inhibition of CYP2D6 at 30 uM; assay type: ADME
[6] = target: T2, CYP3A4; assay: Inhibition of CYP3A4 at 30 uM using modazolam substrate; assay type: ADME; conditions: probe midazolam (printed: modazolam)
[7] = target: T3, CYP2D6; assay: Inhibition of CYP2D6 at 3 uM; assay type: ADME
[8] = system: Mus musculus; assay: Antidepressant activity in C57BL/J6 mouse assessed as reduction of immobility at 2.5 mg/kg, po administered qd for 21 days by tail suspension test; assay type: functional, organism-based; parameters: dose 2.5 mg/kg
In short: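 Male C57BL/6J mice were gavaged once daily for 21 days with 2.5 mg/kg or saline vehicle, then tested for immobility during tail suspension. n=8, Student's t-test.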

[9] = system: Mus musculus; assay: Agonist activity at TrkB receptor in C57BL/J6 mouse brain assessed as TrkB phosphorylation at tyrosine 816 in hippocampus at 2.5 mg/kg, po […] by Western blotting analysis; assay type: functional, organism-based; parameters: dose 2.5 mg/kg
In short: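 Male C57BL/6J mice were gavaged with 2.5 mg/kg/day for 21 days, with saline vehicle controls. Hippocampus was collected after the behavioural tests, and BrdU at 100 mg/kg i.p. was given 2 h before sacrifice. Lysates were immunoblotted for p-TrkB, total TrkB and p-Akt, and the p-TrkB/TrkB ratio was determined. Two replicate experiments, Student's t-test.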

[10] = system: Mus musculus; assay: Agonist activity at TrkB receptor in C57BL/J6 mouse brain assessed as TrkB phosphorylation at tyrosine 816 in dentate gyrus at 2.5 mg/kg, po administered qd for 21 days by immunohistochemical staining; assay type: functional, organism-based; parameters: dose 2.5 mg/kg
In short: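 Mice were gavaged with 2.5 mg/kg/day for 21 days and perfused with 4% paraformaldehyde. Paraffin sections of 6 μm had antigen retrieval by boiling in 10 mM citrate, pH 6.0. Sections were stained with anti-p-TrkB 816 at 1:300 and anti-TrkB at 1:50, with fluorescent secondaries and DAPI, and dentate gyrus was examined.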

[11] = target: T2, CYP3A4; assay: Inhibition of CYP3A4 at 3 uM using modazolam substrate; assay type: ADME; conditions: probe midazolam (printed: modazolam)
[12] = system: Mus musculus; assay: Agonist activity at TrkB receptor in C57BL/J6 mouse brain assessed as TrkB phosphorylation at tyrosine 816 in hippocampus at 1 mg/kg, po after 2 hrs by immunoblotting analysis; assay type: functional, organism-based; parameters: dose 1 mg/kg
In short: (§2)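 Hippocampus from male C57BL/6J mice was taken 2 h after a single 1 mg/kg oral dose. Brain was homogenised and ultracentrifuged, and 40 μg supernatant was immunoblotted for p-TrkB, p-Akt and p-MAPK.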

[13] = target: CYP2C19 (Homo sapiens, UniProt P33261); assay: Inhibition of CYP2C19 at 30 uM; assay type: ADME; in short: as §1
[14] = system: Mus musculus; assay: Agonist activity at TrkB receptor in C57BL/J6 mouse brain assessed as TrkB phosphorylation at tyrosine 816 in hippocampus at 2.5 mg/kg, po administered qd for 21 days by immunoblotting analysis
[15] = target: T2, CYP3A4; assay: Inhibition of CYP3A4 at 3 uM using testosterone substrate; assay type: ADME; conditions: probe testosterone
[16] = system: Mus musculus; assay: Agonist activity at TrkB receptor in C57BL/J6 mouse brain assessed as Akt phosphorylation at serine 473 in hippocampus at 1 mg/kg, po after 2 hrs by immunoblotting analysis; assay type: functional, organism-based; parameters: dose 1 mg/kg; in short: as §2
[17] = system: HepG2; assay: Genotoxicity in human HepG2 cells assessed as micronuclei formation at 50 uM after 24 hrs by DAPI staining; assay type: toxicity, cell-based; conditions: hepg2, 24 h
In short: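 HepG2 cells were exposed to 50 μM for 24 h, with benzo(a)pyrene as positive control. Cells were swollen in hypotonic KCl/NaCl for 10 min at 37°C, fixed in methanol/acetic acid 3:1 and stained with DAPI at 2 μg/ml. Three independent experiments, one-way ANOVA.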

[18] = system: HepG2; assay: Cytotoxicity against human HepG2 cells assessed as cell death upto 100 uM after 24 hrs by LDH assay; assay type: cell-based; conditions: hepg2, 24 h
In short: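 HepG2 cells were exposed to a range of concentrations up to 100 μM for 24 h, and cytotoxicity was measured by LDH release. n=3.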

[19] = target: T1, CYP2C9; assay: Inhibition of CYP2C9 at 3 uM; assay type: ADME; in short: as §1
[20] = target: T4, CYP1A2 (Homo sapiens, UniProt P05177); assay: Inhibition of CYP1A2 at 30 uM; assay type: ADME; in short: as §1
T4 sequence (P05177 whole entry): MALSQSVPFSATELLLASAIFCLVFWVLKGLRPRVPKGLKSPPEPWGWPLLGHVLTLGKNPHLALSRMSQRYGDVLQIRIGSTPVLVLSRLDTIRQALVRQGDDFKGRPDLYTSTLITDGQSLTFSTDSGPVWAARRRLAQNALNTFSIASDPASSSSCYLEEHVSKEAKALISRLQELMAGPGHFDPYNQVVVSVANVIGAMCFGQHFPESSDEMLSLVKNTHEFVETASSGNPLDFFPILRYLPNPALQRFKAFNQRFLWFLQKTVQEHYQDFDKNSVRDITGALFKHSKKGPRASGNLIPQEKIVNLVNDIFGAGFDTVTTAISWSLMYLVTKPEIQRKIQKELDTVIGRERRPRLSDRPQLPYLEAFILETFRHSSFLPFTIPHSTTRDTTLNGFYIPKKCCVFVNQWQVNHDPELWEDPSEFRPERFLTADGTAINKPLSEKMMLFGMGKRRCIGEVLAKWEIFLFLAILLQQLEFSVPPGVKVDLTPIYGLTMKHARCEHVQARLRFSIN

[21] = system: HepG2; assay: Genotoxicity in human HepG2 cells assessed as induction of DNA lesion at 100 uM after 24 hrs by comet assay; assay type: toxicity, cell-based; conditions: hepg2, 24 h
In short: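 HepG2 cells were exposed to 100 μM for 24 h, with etoposide as positive control. Cells were embedded in agarose, lysed 2 h at 4°C at pH 10, unwound 40 min in alkali at pH >13 and electrophoresed at 25 V for 30 min at 4°C. After ethidium bromide staining, comet-tail nuclei were counted in >100 cells per field. Three independent experiments, one-way ANOVA.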

[22] = Metabolic stability in human liver microsomes assessed as remaining parent compound at 1 uM after 1 hr in the absence of […]; assay type: ADME, Microsome; conditions: read-out: Stability
In short: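 Human liver microsomes were incubated with test compound at 1 μM for 1 h. Percent parent remaining was measured with cofactor and in a cofactor-free control. The work was done by a contract lab.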

T3 sequence (P10635 whole entry): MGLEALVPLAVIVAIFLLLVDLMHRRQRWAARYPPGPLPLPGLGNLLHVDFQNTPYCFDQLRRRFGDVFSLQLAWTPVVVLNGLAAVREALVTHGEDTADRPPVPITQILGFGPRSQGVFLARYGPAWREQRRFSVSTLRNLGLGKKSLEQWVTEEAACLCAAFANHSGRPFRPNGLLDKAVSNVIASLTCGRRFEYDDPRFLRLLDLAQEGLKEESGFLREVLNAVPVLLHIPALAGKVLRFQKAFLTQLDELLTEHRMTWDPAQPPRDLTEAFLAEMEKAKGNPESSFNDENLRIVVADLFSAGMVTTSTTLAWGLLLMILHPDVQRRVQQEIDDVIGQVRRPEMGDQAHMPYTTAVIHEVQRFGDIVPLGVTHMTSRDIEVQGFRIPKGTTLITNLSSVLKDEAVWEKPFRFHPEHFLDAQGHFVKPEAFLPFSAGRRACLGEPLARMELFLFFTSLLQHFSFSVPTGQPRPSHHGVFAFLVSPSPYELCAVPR
T1 sequence (P11712 whole entry): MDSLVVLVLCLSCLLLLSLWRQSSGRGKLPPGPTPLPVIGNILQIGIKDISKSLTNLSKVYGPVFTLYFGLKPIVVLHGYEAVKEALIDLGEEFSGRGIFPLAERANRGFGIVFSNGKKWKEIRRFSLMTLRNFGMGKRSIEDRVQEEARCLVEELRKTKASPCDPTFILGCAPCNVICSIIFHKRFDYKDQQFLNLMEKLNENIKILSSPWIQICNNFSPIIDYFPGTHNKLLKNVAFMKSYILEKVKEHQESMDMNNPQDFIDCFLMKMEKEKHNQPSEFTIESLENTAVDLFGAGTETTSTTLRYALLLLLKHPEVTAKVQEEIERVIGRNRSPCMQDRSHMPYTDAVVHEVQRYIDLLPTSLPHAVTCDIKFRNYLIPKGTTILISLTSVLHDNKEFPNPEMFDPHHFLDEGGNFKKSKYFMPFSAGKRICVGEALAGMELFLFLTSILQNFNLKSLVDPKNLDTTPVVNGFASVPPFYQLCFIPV
T2 sequence (P08684 whole entry): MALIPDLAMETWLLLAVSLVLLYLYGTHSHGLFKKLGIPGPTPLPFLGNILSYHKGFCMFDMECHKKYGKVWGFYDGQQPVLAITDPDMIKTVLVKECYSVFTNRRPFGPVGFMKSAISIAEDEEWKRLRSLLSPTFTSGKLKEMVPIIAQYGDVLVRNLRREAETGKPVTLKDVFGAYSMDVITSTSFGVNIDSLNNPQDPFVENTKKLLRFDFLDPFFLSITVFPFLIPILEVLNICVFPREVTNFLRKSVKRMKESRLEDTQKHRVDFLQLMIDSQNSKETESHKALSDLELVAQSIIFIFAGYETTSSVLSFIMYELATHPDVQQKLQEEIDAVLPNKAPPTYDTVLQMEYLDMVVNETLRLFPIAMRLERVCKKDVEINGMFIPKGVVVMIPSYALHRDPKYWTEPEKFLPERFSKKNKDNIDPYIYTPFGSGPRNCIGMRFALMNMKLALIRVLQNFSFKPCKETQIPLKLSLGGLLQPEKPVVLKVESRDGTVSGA
Chain of BDNF/NT-3 growth factors receptor (Rattus norvegicus) (Q63604 whole entry): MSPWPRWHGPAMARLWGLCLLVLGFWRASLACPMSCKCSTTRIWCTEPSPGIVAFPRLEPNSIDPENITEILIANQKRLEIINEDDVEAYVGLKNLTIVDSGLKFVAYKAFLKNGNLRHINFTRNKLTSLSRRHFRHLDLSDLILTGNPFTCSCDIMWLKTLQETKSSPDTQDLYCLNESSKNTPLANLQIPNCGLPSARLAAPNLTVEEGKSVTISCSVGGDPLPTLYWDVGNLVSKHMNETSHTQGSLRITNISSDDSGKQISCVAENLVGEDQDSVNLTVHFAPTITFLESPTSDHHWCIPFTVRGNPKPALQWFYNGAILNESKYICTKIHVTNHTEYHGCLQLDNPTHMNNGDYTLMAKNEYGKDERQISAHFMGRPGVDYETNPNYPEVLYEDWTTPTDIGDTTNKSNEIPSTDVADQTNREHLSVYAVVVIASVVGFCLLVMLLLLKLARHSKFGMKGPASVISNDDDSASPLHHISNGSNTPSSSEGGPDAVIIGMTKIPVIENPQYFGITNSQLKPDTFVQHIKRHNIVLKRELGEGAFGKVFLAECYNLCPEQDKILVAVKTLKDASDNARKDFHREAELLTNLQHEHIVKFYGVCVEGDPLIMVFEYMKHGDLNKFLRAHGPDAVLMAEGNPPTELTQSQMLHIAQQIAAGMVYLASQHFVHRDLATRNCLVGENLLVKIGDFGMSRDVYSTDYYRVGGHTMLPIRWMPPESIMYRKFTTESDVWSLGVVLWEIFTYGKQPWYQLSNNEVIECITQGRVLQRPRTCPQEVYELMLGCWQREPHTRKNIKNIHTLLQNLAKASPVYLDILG
Chain of CYP2C19 (P33261 whole entry): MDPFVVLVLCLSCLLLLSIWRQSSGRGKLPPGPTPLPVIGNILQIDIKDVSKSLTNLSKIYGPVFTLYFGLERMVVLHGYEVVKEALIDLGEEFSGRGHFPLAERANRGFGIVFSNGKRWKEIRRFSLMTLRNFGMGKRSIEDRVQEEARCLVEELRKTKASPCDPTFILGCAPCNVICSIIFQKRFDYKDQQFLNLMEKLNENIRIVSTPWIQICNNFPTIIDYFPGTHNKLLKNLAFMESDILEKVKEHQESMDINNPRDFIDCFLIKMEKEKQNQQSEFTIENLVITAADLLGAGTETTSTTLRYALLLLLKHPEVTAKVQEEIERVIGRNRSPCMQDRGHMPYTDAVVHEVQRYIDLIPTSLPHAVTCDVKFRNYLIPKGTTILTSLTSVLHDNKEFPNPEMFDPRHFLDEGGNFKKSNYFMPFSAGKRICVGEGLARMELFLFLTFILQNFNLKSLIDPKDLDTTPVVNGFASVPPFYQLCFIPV

O=c1cc(-c2ccc(N3CCCC3)cc2)oc2c1ccc1cc[nH]c12
Activity [1]: Active | Activity [2]: Non-toxic | inhibition at 30 µM [3]: 52.9% | inhibition at 30 µM [4]: 18.7% | inhibition at 30 µM [5]: 81.6% | inhibition at 30 µM [6]: 48.1% | inhibition at 3 µM [7]: 7.2% | Activity [8]: inactive | Activity [9]: Active | Activity [10]: Active | inhibition at 3 µM [11]: 3.9% | Activity [12]: Active | inhibition at 30 µM [13]: 90% | Activity [14]: Active | inhibition at 3 µM [15]: 3.4% | Activity [16]: Active | Activity [17]: Non-toxic | Activity [18]: Non-toxic | inhibition at 3 µM [19]: 11.9% | inhibition at 30 µM [20]: 75.9% | Activity [21]: Non-toxic | remaining at 1 h, 1 µM [22]: 79.6%

Cc1nc2ccc3c(=O)cc(-c4ccc(N5CCCC5)cc4)oc3c2[nH]1
Activity [1]: Active | Activity [2]: Non-toxic | inhibition at 30 µM [3]: 73.6% | inhibition at 30 µM [4]: 43.3% | inhibition at 30 µM [5]: 32% | inhibition at 30 µM [6]: 40.5% | inhibition at 3 µM [7]: 8.7% | Activity [8]: Active | Activity [9]: Active | Activity [10]: Active | inhibition at 3 µM [11]: 10.8% | Activity [12]: Active | inhibition at 30 µM [13]: 57.7% | Activity [14]: Active | inhibition at 3 µM [15]: 4.5% | Activity [16]: Active | Activity [17]: Non-toxic | Activity [18]: Non-toxic | inhibition at 3 µM [19]: 12.4% | inhibition at 30 µM [20]: 66.1% | Activity [21]: Non-toxic | remaining at 1 h, 1 µM [22]: 92.2%
